The results in this text go back to ChEMBL document CHEMBL1649391, “A systematic protocol for the characterization of Hsp90 modulators” (Bioorg Med Chem, 2011).

Calls of active or inactive are those of the source. The calls are words filed in the database; no cut-off is given here.

Test [1] addresses Heat shock protein HSP 90-beta (Homo sapiens) (UniProt P08238). In words: Inhibition of HSP90 in human MCF7 cells assessed as degradation of Hsp70 protein up to 50 uM after 48 hrs by Western blotting. It is filed as cell-based. Summed up: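 MCF-7 cells were grown in DMEM/F-12 with nonessential amino acids, 2 mM glutamine, penicillin/streptomycin and 10% FBS at 37 °C and 5% CO2. Cells were seeded at 1×10⁶ per dish and left to attach overnight. They were then exposed to varying compound concentrations for 48 h, harvested, and Western blotted for Hsp90 client proteins and Hsp70.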
On the technique in general: Immunoblotting shows a protein as a band on a membrane.

The target is the same in test [2]. In words: Inhibition of HSP90 binding to Cdc37 in human SKBR-3 cells by Western blotting. It is filed as cell-based. An outline of the steps: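 SKBr-3 cells were treated for 24 h at 0–10 μM. Cells were lysed in NP-40/molybdate Tris buffer pH 7.4 for 2 h at 4 °C, then centrifuged. Lysate protein (500 μg) was immunoprecipitated with anti-Hsp90 for 2 h, then with protein G agarose overnight at 4 °C. Washed precipitates were immunoblotted for Hsp90 and Cdc37.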

The target of test [3] is T1, Heat shock protein HSP 90 (Oryctolagus cuniculus) (UniProt P11500).
T1 sequence (whole entry): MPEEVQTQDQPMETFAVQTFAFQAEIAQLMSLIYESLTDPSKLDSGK
In words: Modulation proteolytic fingerprint of HSP90 in rabbit reticulocyte lysates at 20 uM after 5 mins by SDS-PAGE analysis in presence of 125 ug/ml of trypsin. An outline of the steps: (§1)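 TnT rabbit reticulocyte lysate (50% v/v) with an ATP-regenerating system (10 mM creatine phosphate, 20 units/mL creatine phosphokinase) and 75 mM KCl. Drug or vehicle was added for 5 min at 37 °C, then the mix was chilled. TPCK-trypsin (0, 50 or 125 μg/ml) was added on ice for 6 min. Reactions were stopped by boiling in SDS sample buffer, then run on SDS-PAGE and Western blotted with antibodies to the Hsp90 N-terminus and C-terminus.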

Test [4] deals with LNCaP. The experiment in a line: Antiproliferative activity against human LNCAP cells. Type of test: functional, cell-based.
Test [5] addresses Heat shock protein HSP 90-beta (Homo sapiens) (UniProt P08238). The experiment in a line: Displacement of geldanamycin bound sepharose from HSP90 after 5 mins by affinity chromatography analysis. Summed up:
(§2)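 Lysate with the ATP-regenerating mix was preincubated for 5 min at 37 °C, then loaded onto novobiocin-epoxy-sepharose or onto geldanamycin-derivatized AffiGel beads blocked with BSA. Columns were washed with 20 volumes of buffer containing 0.15 M NaCl. Bound Hsp90 was eluted with a linear 0–5 mM compound gradient in the dark at 4 °C. Eluates were run on 12.5% SDS-PAGE and immunoblotted for Hsp90.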

The target in test [6] is T1, Heat shock protein HSP 90 (Oryctolagus cuniculus). The experiment in a line: Modulation proteolytic fingerprint of HSP90 in rabbit reticulocyte lysates at 10 uM after 5 mins by SDS-PAGE analysis in presence of 125 ug/ml of trypsin. An outline of the steps:
as §1

For test [7], the target named is Heat shock protein HSP 90-alpha (Homo sapiens) (UniProt P07900). The experiment in a line: Inhibition of human HSP90alpha expressed in yeast PP30 cells co-expressing HSF-lacZ reporter assessed as inhibition of heat stress-induced response at 100 uM after 3 hrs. It is filed as cell-based. An outline of the steps:
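Yeast PP30 carrying human Hsp90α as its sole Hsp90 was transformed with a 3×HSE-lacZ reporter and grown at 30 °C in uracil-dropout 2% glucose medium to 2–3×10⁶ cells/ml. Cells were treated with compound, then heat-shocked for 1 h at 39 °C. In lysates, β-galactosidase was read with ONPG in buffer Z pH 7.0 at 30 °C, stopped with Na2CO3, read at OD420 and normalized to protein.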

Test [8] concerns LNCaP. The experiment in a line: Ratio of compound IC50 to KU135 IC50 for human LNCAP cells. Type of test: functional.
Test [9] is described as follows: Ratio of compound IC50 to KU135 IC50 for human LNCaP-LN3 cells. It is filed as functional.
Test [10] concerns the target Heat shock protein HSP 90-beta (Homo sapiens) (UniProt P08238). In words: Displacement of novobiocin bound sepharose from HSP90 after 5 mins by affinity chromatography analysis. Summed up:
as §2

Chain of Heat shock protein HSP 90-beta (Homo sapiens) (P08238 whole entry): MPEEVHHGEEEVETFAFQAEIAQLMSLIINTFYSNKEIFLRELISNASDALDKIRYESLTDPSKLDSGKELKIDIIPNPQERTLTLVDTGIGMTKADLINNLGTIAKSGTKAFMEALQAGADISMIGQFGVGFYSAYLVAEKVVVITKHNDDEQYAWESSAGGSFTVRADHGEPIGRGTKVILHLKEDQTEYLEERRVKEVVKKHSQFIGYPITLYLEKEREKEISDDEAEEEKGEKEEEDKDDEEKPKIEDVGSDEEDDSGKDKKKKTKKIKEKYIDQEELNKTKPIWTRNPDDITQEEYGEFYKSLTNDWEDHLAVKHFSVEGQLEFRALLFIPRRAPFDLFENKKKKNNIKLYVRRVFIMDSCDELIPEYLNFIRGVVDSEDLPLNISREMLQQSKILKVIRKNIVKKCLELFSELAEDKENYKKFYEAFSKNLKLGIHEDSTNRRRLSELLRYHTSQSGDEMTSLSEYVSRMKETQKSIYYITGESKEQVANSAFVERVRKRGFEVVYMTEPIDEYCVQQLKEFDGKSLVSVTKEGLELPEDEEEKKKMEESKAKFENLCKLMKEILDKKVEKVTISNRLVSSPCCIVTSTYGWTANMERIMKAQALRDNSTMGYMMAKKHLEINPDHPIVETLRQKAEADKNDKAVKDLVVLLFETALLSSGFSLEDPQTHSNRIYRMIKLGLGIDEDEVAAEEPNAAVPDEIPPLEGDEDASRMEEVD

For `O=C(O)CCc1nn(Cc2ccc(Cl)cc2Cl)c2cc(C(F)(F)F)ccc12`, the outcome (in test [1]; in the test on LNCaP [4]) was inactive. Moreover, in test [2], the Activity entry is “Dose-dependent effect”. The result in test [3] and in test [5] was Active.
As for `CC(=O)O[C@@H]1C[C@H]2C(C)(C)C(=O)C=C[C@]2(C)[C@H]2CC[C@@]3(C)[C@H](c4ccoc4)OC(=O)[C@H]4O[C@]43[C@@]21C`, the outcome (in test [1]; in the test on LNCaP [4]) was inactive. Also, in [2], the Activity entry is “Dose-dependent effect”. Also, the result in test [3] and in [5] was Active.
As to `COc1cccc(-c2cc(C(=O)Nc3cc4cc(OC)c(OC(C)=O)c(C)c4oc3=O)ccc2OC)c1`, the outcome in [1] was inactive. The result in test [6] and in test [7] was Active. The “Ratio IC50” value (with LNCaP [8]; in [9]) was 1000 in each case.
On to `CO[C@@H]1[C@@H](O)[C@@H](O)[C@H](Oc2ccc3cc(NC(C)=O)c(=O)oc3c2)OC1(C)C`, for which, in test [1], the outcome was inactive. In addition, in test [6], the result was Active.
Turning to `CC1=C(O)C(=O)C=C2C1=CC=C1[C@@]2(C)CC[C@@]2(C)[C@@H]3C[C@](C)(C(=O)O)CC[C@]3(C)CC[C@]12C`, the outcome (in test [1]; with LNCaP [4]) was inactive. For the same compound, in test [2], the Activity entry is “Dose-dependent effect”. For the same compound, the outcome in test [3] and in test [5] was Active.
In the case of `COc1cccc(-c2cc(C(=O)Nc3cc4ccc(O[C@@H]5OC(C)(C)[C@H](OC)[C@@H](O)[C@H]5O)c(OC)c4oc3=O)ccc2OC)c1`, the result (in [1]; with LNCaP [4]) was inactive. In test [6], the result was Active.
With `CO[C@@H]1[C@@H](OC(=O)c2ccc(C)[nH]2)[C@@H](O)[C@@H](Oc2ccc3c(O)c(NC(=O)c4c[nH]c(C(=O)Nc5c(O)c6ccc(O[C@H]7OC(C)(C)[C@H](OC)[C@@H](OC(=O)c8ccc(C)[nH]8)[C@H]7O)c(C)c6oc5=O)c4C)c(=O)oc3c2C)OC1(C)C`, the result (in [1]; in the test with LNCaP [4]) was inactive. The outcome in test [6] was Active.
With `CO[C@@H]1[C@@H](O)[C@@H](O)[C@H](Oc2ccc3cc(NC(C)=O)c(=O)oc3c2C)OC1(C)C`, the result in test [1] was inactive. The result in test [6] was Active.
The term IC50 denotes the concentration that inhibits the measured activity by half. As to `CO[C@@H]1[C@@H](OC(N)=O)[C@@H](O)[C@H](Oc2ccc3c(O)c(NC(=O)c4ccc(O)c(CC=C(C)C)c4)c(=O)oc3c2C)OC1(C)C` [NOVOBIOCIN], the result in [1] and in test [10] was inactive. Moreover, the result in test [6] and in [7] was Active. Further, half-maximal inhibition in the test with LNCaP [4] (IC50) required 420 nM.
For the compound `CO[C@@H]1[C@@H](O)[C@@H](O)[C@H](Oc2ccc3cc(NC(=O)CCCCCCC(=O)Nc4cc5ccc(O[C@H]6OC(C)(C)[C@@H](OC)[C@H](O)[C@@H]6O)cc5oc4=O)c(=O)oc3c2C)OC1(C)C`, in test [1], the outcome was inactive. Also, the result in test [6] was Active.
